Source: PubChem BioAssay
TAG inh – inhibitors of triacylglycerol accumulation. H9c2 cells, Nile Red lipid (TAG) fluorescence; cells loaded with 200 µM oleic acid. inhibition, % at 12.5 µM. 230,000 tested, 0.66% active. AID 651582;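 active means pattern-corrected inhibition of lipid staining of at least 50% with the nuclear-stain viability signal not falling by more than 50%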
SMARCA2 activ – activators of SMARCA2 function; MG213 cells, MMTV-luciferase reporter, dexamethasone, overnight; activation, % at 9.1 µM; 370,000 tested, 1% active; AID 652017; in the data active means activation above about 7.8%
SR-BI uptake up – enhances SR-BI lipid uptake from DiI-HDL; CHO ldlA[mSR-BI] cells, DiI-HDL uptake fluorescence, 3 h; 100 = double the neutral-control signal; activation, % at 12.5 µM; 320,000 tested, 0.096% active;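 active means mean replicate activation of at least 60% and every replicate at or above 60%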
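system = CHO ldlA[mSR-BI] cells, LDL receptor-null, SR-BI overexpressing | medium = Ham's F12 with 0.5% BSA, HEPES 25 mM, pH 7.4 | probe or stimulus = DiI-HDL 10 µg/mL | compound dosing = single-point compound dose | incubation = compound exposure 3 h, 37 °C | technique = DiI fluorescence, bottom read | read-out = cell-associated DiI fluorescence as measure of HDL uptake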
Vif inh – HIV Vif inhibition; HEK293T cells, Vif self-association by quenched fluorescence, imaging, 24 h; inhibition, % at 7.49 µM; 340,000 tested, 0.35% active; AID 602346; in the data active means inhibition above about 50%, passing the limit was not always enough
SR-BI DiI inh – inhibitors of mouse SR-BI mediated HDL lipid uptake | ldlA[mSR-BI] CHO cells, DiI-HDL uptake fluorescence, 3 h | inhibition, % at 12.5 µM | 320,000 tested, 0.96% active | AID 488896;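 active means mean replicate inhibition of at least 70% and a set share of replicates each scoring 70 or more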
Target sequence (Q61009 whole entry, looked up): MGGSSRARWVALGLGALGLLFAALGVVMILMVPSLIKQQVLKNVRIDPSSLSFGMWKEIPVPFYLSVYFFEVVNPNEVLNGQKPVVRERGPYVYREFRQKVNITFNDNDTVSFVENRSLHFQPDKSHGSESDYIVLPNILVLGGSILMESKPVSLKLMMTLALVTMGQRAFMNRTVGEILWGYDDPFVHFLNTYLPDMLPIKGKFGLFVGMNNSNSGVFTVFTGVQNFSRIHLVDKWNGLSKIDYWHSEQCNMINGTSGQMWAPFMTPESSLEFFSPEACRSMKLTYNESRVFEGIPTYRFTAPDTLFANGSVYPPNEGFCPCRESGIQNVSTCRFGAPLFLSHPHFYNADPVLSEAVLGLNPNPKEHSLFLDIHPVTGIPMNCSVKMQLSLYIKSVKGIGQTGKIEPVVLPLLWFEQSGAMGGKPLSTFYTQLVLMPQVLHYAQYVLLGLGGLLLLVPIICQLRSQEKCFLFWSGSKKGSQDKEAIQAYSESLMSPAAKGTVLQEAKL
Of the large screens only hits and unclear results are named; the others gave an inactive call. The list is not random: actives were taken first. Their share in the collection is about 2.5%.

Cc1nc(C(=O)Nc2cc(F)cc(Cl)c2)sc1C1(C)CC(c2ccccc2)=NO1 (stereo unspecified)	SR-BI DiI inh 80 (no result: TAG inh, Vif inh)
CN(C)CC/C=C1/c2ccccc2Sc2ccc(Cl)cc21	none
COc1ccc(C2NC(=S)NC3=C2CCCC3=C2SCCS2)cc1 (stereo unspecified)	Vif inh 56.5
Cc1nnsc1C(=O)N/N=C/c1ccc2ccccc2c1O	SR-BI DiI inh 126.4
CN1C(=O)c2cc(NC(=O)Nc3ccccc3)ccc2OC[C@H]2O[C@@H](CC(=O)NC3Cc4ccccc4C3)CC[C@@H]21	none (no result: TAG inh, SR-BI uptake up, Vif inh, SR-BI DiI inh)
Cc1cccc(NC(=O)C2CC(=O)N(c3ccc4c(c3)OCCO4)C2)n1 (stereo unspecified)	none
O=C(CSc1ccc(-c2nc3ccccc3[nH]2)cn1)Nc1ccc2c(c1)OCCO2	Vif inh 55.0 (no result: TAG inh, SMARCA2 activ)
CC(C)NCCOc1cccc(Br)c1	Vif inh 56
CCOC(=O)N1CCN(C(=O)CSc2ccc(-c3ccc(OC)c(OC)c3)nn2)CC1	none
Cc1cccc(CCNC(=O)CSc2nc3c([nH]2)c(=O)n(C)c(=O)n3C)c1	none (no result: TAG inh, SR-BI uptake up, Vif inh, SR-BI DiI inh)
COc1cc(N)c(Cl)cc1C(=O)N[C@H]1CCN(CCCOc2ccc(F)cc2)C[C@H]1OC	SR-BI DiI inh 75.4
Cc1ccc(-c2nn3c(C)nnc3s2)cc1NC(=O)c1ccc(-c2ccc(Cl)cc2Cl)o1	SR-BI DiI inh 79.5 (no result: TAG inh)
CCn1c2ccccc2c2cc(NC(=O)c3cc(OC)cc(OC)c3)ccc21	SR-BI DiI inh 77 (no result: TAG inh)
COC(=O)c1c(NC(=O)c2ccc([N+](=O)[O-])o2)sc2c1CCN(C(C)C)C2	TAG inh 58.9
CC1CCN(C(=O)c2ccccc2SCC(=O)NCC2CCCCC2)CC1	SR-BI uptake up 588
COc1ccc(C23CC4CC(CC(C4)C2)C3)cc1C(=O)NCCN(C)C	none (no result: TAG inh)
Cn1cccc1-c1cc(C(=O)N/N=C/c2cc(Br)ccc2O)[nH]n1	SR-BI DiI inh 105 (no result: TAG inh)
COC(=O)c1cc2c(c3c4ccccc4n(S(=O)(=O)c4ccc(OC)cc4)c13)C(=O)N(Cc1ccc(C(F)(F)F)cc1)C2	none (no result: TAG inh, SR-BI uptake up, Vif inh, SR-BI DiI inh)
COc1ccccc1N1CCN(c2ncnc3nc[nH]c23)CC1	SMARCA2 activ 7.9
CC(=O)NC(c1cc(Cl)c2cccnc2c1O)C1CC1 (stereo unspecified)	TAG inh 50
COc1ccc(CN2C(=O)c3ccccc3C2=O)cc1	Vif inh 62 (no result: TAG inh)
COc1cccc(-c2cc(C(F)(F)F)n3nc(C(=O)Nc4c(C)n(C)n(-c5ccccc5)c4=O)cc3n2)c1	SR-BI DiI inh 78
Cc1nn(-c2ccccc2)c(N2CCCC2)c1/C=N/NC(=S)Nc1cc(C(F)(F)F)ccc1Cl	SR-BI DiI inh 86 (no result: TAG inh)
COc1ccc(C(=O)N2CCC[C@H]2C(=O)N2CCC[C@@H]2C(=O)NCc2ccccc2)cc1F	none (no result: TAG inh, SR-BI uptake up, Vif inh, SR-BI DiI inh)
Cc1ccccc1OCCCN1CCC(C(O)(c2ccccc2)c2ccccc2)CC1	none (no result: TAG inh, SR-BI uptake up, Vif inh, SR-BI DiI inh)
COC(=O)[C@H](Cc1ccccc1)NP(=O)(OC)[C@@H](C)NC(=O)OCc1ccccc1 (stereo partly specified)	none (no result: TAG inh, SR-BI uptake up, Vif inh, SR-BI DiI inh)
CCOC(=O)[C@]12CCCC=C1N(Cc1ccc(OC)cc1)C(=O)[C@@H]2CC(=O)NCc1cccc(C(F)(F)F)c1	none (no result: TAG inh, SR-BI uptake up, Vif inh, SR-BI DiI inh)
COc1ccc(C(=O)NC2CC3CCCC(C2)N3Cc2ccccc2)cc1OC (stereo unspecified)	Vif inh 52.1 (no result: TAG inh)
C[C@H]1C2CC(OC(=O)NCc3ccccc3)C(C2)[C@H]2CCCCN21 (stereo partly specified)	none (no result: TAG inh, SR-BI uptake up, Vif inh, SR-BI DiI inh)
O=C(c1cc2nc(-c3ccc(F)cc3)cc(C(F)(F)F)n2n1)N1CCCCC1c1cccnc1 (stereo unspecified)	SR-BI DiI inh 82.4
COc1ccc(CN2C3CCC2CC(NC(=O)c2cc(OC)c(OC)c(OC)c2)C3)cc1 (stereo unspecified)	Vif inh 62.9 (no result: TAG inh)
C=CCN1C(=O)c2n[nH]c(COC)c2C1c1cccc(C(F)(F)F)c1 (stereo unspecified)	none (no result: TAG inh, SR-BI uptake up, Vif inh, SR-BI DiI inh)
CCC(=O)Nc1ccc(NC(=O)CCc2ccccc2)cn1	none (no result: TAG inh)
COc1ccc(S(=O)(=O)N(C)C[C@H]2Oc3c(NC(=O)Nc4ccc(C(F)(F)F)cc4)cccc3C(=O)N([C@H](C)CO)C[C@@H]2C)cc1	TAG inh 56.5 (no result: SMARCA2 activ)
C[C@@H]1CN([C@H](C)CO)C(=O)c2c(c3ccccc3n2C)-c2ccccc2CO[C@@H]1CN(C)C(=O)CCN(C)C	none (no result: TAG inh, SR-BI uptake up, Vif inh, SR-BI DiI inh)
O=C(Nc1ccc(N2CCN(C(=O)c3ccco3)CC2)c(Cl)c1)c1cc2ccccc2o1	SR-BI DiI inh 82
COc1cc(NC(=O)c2cccc(C)c2)ccc1NC(=O)c1cc2ccccc2o1	SR-BI DiI inh 85 (no result: TAG inh)
O=C(Cn1ncc(Cl)c(Cl)c1=O)N1CCOCC1	none (no result: TAG inh)
O=C(COC(=O)C1CCCCC1)Nc1cccc(Br)c1	SR-BI uptake up 63.5
CCOc1ccc(CN(C)C(=O)CCNC(=O)c2ccco2)cc1	none
Cc1ccc(NC(=O)c2sc3ccccc3c2Cl)nc1	none (no result: TAG inh)
O=C(N[C@H](C(=O)N1CCC[C@H]1C(=O)NCc1ccccc1)c1ccccc1)c1ccc(Cl)cc1Cl	none (no result: TAG inh, SR-BI uptake up, Vif inh, SR-BI DiI inh)
Cc1ccc(-c2nnn3c2nc(NCCc2ccc(S(N)(=O)=O)cc2)c2ccccc23)cc1	SR-BI uptake up 87.6 (no result: TAG inh)
Cn1c(SCC(=O)NCc2ccccc2)nnc1-c1ccc(NC(=O)CCc2ccccc2)cc1	none
COc1cc(C(=O)NC2CC3CCCC(C2)N3C2CC2)cc(OC)c1OC (stereo unspecified)	none
O=C(/C=C/NNC(=O)c1ccccc1)c1ccc(Br)cc1	SR-BI DiI inh 118
COc1ccc(C2CC3CN(C4CCCCC4)C(=O)C3N2C)cc1 (stereo unspecified)	none (no result: TAG inh, SR-BI uptake up, Vif inh, SR-BI DiI inh)
Cn1cccc1-c1cc(C(=O)N/N=C/c2ccc([N+](=O)[O-])cc2)[nH]n1	Vif inh 70 (no result: TAG inh)
O=C1CCN(Cc2ccc(O)cc2)CCN1[C@H](CO)Cc1ccccc1	Vif inh 54.1
CN1CCCCC(NC(=O)c2ccccn2)C1=O (stereo unspecified)	none (no result: TAG inh, SR-BI uptake up, Vif inh, SR-BI DiI inh)
Cc1cc2nc(-c3ccc(SCC(=O)Nc4ccc5c(c4)OCCO5)nc3)[nH]c2cc1C	none (no result: TAG inh)
C[C@@H]1CN([C@@H](C)CO)C(=O)Cc2cc(NC(=O)Nc3ccc(F)cc3)ccc2O[C@@H]1CN(C)Cc1ccc(Cl)c(Cl)c1	SR-BI uptake up 92.6
O=C(NCCN1CCN(C(=O)c2ccc(Br)cc2)CC1)c1ccc(Br)cc1	SR-BI DiI inh 71
COc1cc(OC)c(NC(=O)C(Sc2nc(C)cc(C)c2C#N)c2ccccc2)cc1Cl (stereo unspecified)	none (no result: TAG inh, SR-BI uptake up, Vif inh, SR-BI DiI inh)
CC(=O)Nc1nonc1-c1nc2ccccc2n1C	Vif inh 80 (no result: TAG inh)
C[C@H]1CN([C@@H](C)CO)C(=O)Cc2cc(NS(C)(=O)=O)ccc2O[C@@H]1CN(C)Cc1ccc(Cl)c(Cl)c1	none
CCOc1cccc(C(=O)Nc2ccc3oc(Cc4ccc(Cl)cc4)nc3c2)c1	Vif inh 56 (no result: TAG inh)
Cc1ccc(S(=O)(=O)Nc2ccc3c(c2)C(=O)N([C@H](C)CO)C[C@H](C)[C@@H](CN(C)Cc2ccc(-c4ccccc4)cc2)O3)cc1	SR-BI uptake up 76.0 (no result: SMARCA2 activ)
Cc1nn(-c2ccccc2)c(N2CCCCC2)c1/C=N/NC(=O)c1ccncc1	SR-BI DiI inh 87
CCOc1cc2[nH]c(=S)n(C3CCN(Cc4ccccc4)CC3)c(=O)c2cc1OCC	SR-BI DiI inh 74.5
CC(=O)NC(c1cc(Cl)c2cccnc2c1O)C(C)C (stereo unspecified)	TAG inh 65
COc1ccc(CC(=O)OCC(=O)Nc2cccc(Br)c2)cc1	Vif inh 74.2 (no result: TAG inh)
